Marks after values point to notes of the source that are not given here. No end group written: not given here.
Columns and labels:
[1] = 298 K; average of HN CSD values at T(L3), K(S+1) and G(L4) ΔδHα/α', K1R-HP7 as fully-folded state; cited from earlier work
[2] = CD thermal denaturation; assay type: physicochemical; conditions: for β-Strap %-fold χF at 291K: local β-strap folding at 291 K (18 °C) from best-fitted melting curves of [θ(T)]228, phosphate buffer 15 mM, pH 6.5; for T·ΔΔSF°: entropic difference between pairs as printed: 2b/2a, 3d/3e; for χF / % fold (NMR and CD collectively): 291 K, NMR and CD data together; for ΔGF*: free energy at temperature T* of maximal stability, from thermostability curves; for % folded below 50 °C: plateau of thermal stability from 0 to ~50 °C, dynamic equilibrium of stable conformational states; for ΔCpF°: heat capacity of folding
[3] = Kinetic solubility in phosphate buffer; assay type: physicochemical; conditions: phosphate buffer (PB, 50 mM), pH 7.4
[4] = Loop %-folding by 1H NMR from glycine Hα/α' splitting; assay type: physicochemical; conditions: 291 K; ΔδHα/α'G(L4) model with 0.33 ppm as fully-folded state (model of ref 27)
In short: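 Peptide samples at 3–10 mM for 1H NMR, TOCSY (80 ms mixing), NOESY (200 ms mixing) and 1H–13C HSQC. Samples for 1H–15N HSQC and HMBC were at 10–20 mM, with some constructs at 10–70 mM. Chemical shift deviations are experimental δH minus calculated random-coil δH. Random-coil values were checked against random-coil reference peptides (Δ|CSD| ≤ 0.20 ppm).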

## Ac-NPATGK-NH2 [Loop]
[1]
  Loop %-fold χF: 6 ± 7%^d

## Ac-W-NPATGK-W-NH2 [Tr-HP7]
[1]
  Loop %-fold χF: 49 ± 1%^d

## Ac-WDDATKTWTG-NH2 [1b]
[2]
  β-Strap %-fold χF at 291K: 54 ± 7%
[3]
  solubility: 35.3 mM

## Ac-WNPATGKWTG-NH2 [1a]
[2]
  β-Strap %-fold χF at 291K: 28 ± 1%
[4]
  Loop %-fold χF (value in parentheses): 70%
[3]
  solubility: 2.9 mM

## Ac-WTFNPATGKFKWTG-NH2 [1c]
[2]
  β-Strap %-fold χF at 291K: 63 ± 4%
[4]
  Loop %-fold χF (value in parentheses): 151%
[3]
  solubility: 22.3 mM

## Ac-WVWGPGTGKWVW-NH2 [2b]
[2]
  T·ΔΔSF°: 13.6 kJ/mol
  β-Strap %-fold χF at 291K: 56 ± 1%
[4]
  Loop %-fold χF (value in parentheses): 9%
[3]
  solubility: 0.8 mM

## Ac-WVWNPATGKWVW-NH2 [2a]
[2]
  χF / % fold (NMR and CD collectively): > 90%
  ΔGF*: -10.5 kJ/mol
  β-Strap %-fold χF at 291K: 99 ± 1%
  % folded below 50 °C: > 80%
[2]; folding free energy at 298 K, two-state model from CD melts
  ΔGF°: -9.87 kJ/mol
[4]
  Loop %-fold χF (value in parentheses): 154%
[3]
  solubility: 1.2 mM

## KTW-NPATGK-WTE [HP7]
[1]
  Loop %-fold χF: 89 ± 1%^d

## RWHWNPATGKWVWE [3b]
[2]
  ΔGF*: -7.7 kJ/mol
  β-Strap %-fold χF at 291K: 95 ± 2%
  % folded below 50 °C: > 80%
[2]; two-state model from CD melts
  ΔCpF°: −158 ± 3 cal·mol^−1·deg^−1
[4]
  Loop %-fold χF (value in parentheses): 167%
[3]
  solubility: 56.3 mM

## RWNPATGKWE [3c]
[2]; two-state model from CD melts
  ΔCpF°: −106 cal·mol^−1·deg^−1
[2]
  β-Strap %-fold χF at 291K: 84 ± 11%
[4]
  Loop %-fold χF (value in parentheses): 139%
[3]
  solubility: 39.5 mM

## RWVWGGGGKKGGGGWVWE [3d]
[2]
  T·ΔΔSF°: -14.8 kJ/mol
  β-Strap %-fold χF at 291K: 88 ± 1%
[3]
  solubility: 5.8 mM

## RWVWNPATGKWVWE [3a]
[2]
  χF / % fold (NMR and CD collectively): 89–93%
  β-Strap %-fold χF at 291K: 89 ± 14%
  % folded below 50 °C: > 80%
[2]; two-state model from CD melts
  ΔCpF°: −53 cal·mol^−1·deg^−1
[4]
  Loop %-fold χF (value in parentheses): 154%
[3]
  solubility: 27.1 mM

## RWVWRDYRFDMGFDWVWE [3e]
[2]
  β-Strap %-fold χF at 291K: 55 ± 1%
[3]
  solubility: 0.6 mM

## RWVWRDYRGDMGFDWVWE [3f]
[2]
  ΔGF*: -13.3 kJ/mol
  β-Strap %-fold χF at 291K: 82 ± 1%
[3]
  solubility: 8.2 mM

From paper PMC8576641 (The Journal of organic chemistry, 2021)
